Measurements pooled from the literature.
Lines come from different studies, so protocols differ.
Target: Epithelial discoidin domain-containing receptor 1 (DDR1, Homo sapiens, UniProt Q08345)

Compound	test	conditions	remaining binding
O=C(c1ccc(Nc2ncc(Cl)c(-c3ccc(Cl)s3)n2)cc1)N1CCC(N2CCCC2)CC1	binding, competition with immobilised ligand	1 µM	12%
Nc1ncc2c(n1)-c1c([nH]c3ccc(C#CC4CC4)cc13)CCCC2	binding, competition with immobilised ligand	1 µM	100%
FC(F)(F)Oc1cccc(-c2cnc3ccc(-c4ccncc4)nn23)c1	cell-free assay, competition with immobilised ligand	5 µM	48%
CN(c1nccc(-c2cnn3ncccc23)n1)C1CC1	binding	1 µM	80%
O=C(Nc1c[nH]nc1C(=O)NC1CCNCC1)c1cc(F)cc(F)c1	binding, competition with immobilised ligand	1 µM	100%
CN(C)c1nccc(-c2cnn3ncccc23)n1	binding	1 µM	100%
O=C(NCCCN1CCOCC1)c1ccc(Nc2nccc(-c3cc4ccccc4s3)n2)cc1	binding, competition with immobilised ligand	1 µM	20%
c1cncc(-c2cccc(Nc3nccc(NC4CCCCC4)n3)c2)c1	binding, competition with immobilised ligand	10 µM	27%
O=C(NCCCN1CCOCC1)c1ccc(Nc2ncc(Cl)c(-c3ccc(Cl)s3)n2)cc1	binding, competition with immobilised ligand	1 µM	84%
CNC(=O)Nc1ccc2c(c1)CC[C@@]21OC(=O)N(CC(=O)N(Cc2ccc(F)cc2)[C@@H](C)C(F)(F)F)C1=O	cell-free assay, competition with immobilised ligand	1 µM	100%
N[C@H]1CCN(c2nccc(-c3cnn4ncccc34)n2)C1	binding	1 µM	100%
CC(=O)c1c(NS(C)(=O)=O)c2cc(-c3ccc(Cl)cc3)c(-c3ccc(Cl)cc3Cl)nc2n(C)c1=O	cell-free assay, competition with immobilised ligand	1 µM	100%
F[C@@H]1CCN(c2nccc(-c3cnn4ncccc34)n2)C1	binding	1 µM	83%
O=C(O)c1cc(-c2ccc(C3CCNCC3)cc2)c2ccc(-c3ccc(C(F)(F)F)cc3)cc2c1	cell-free assay, competition with immobilised ligand	1 µM	100%
CN(C)c1ncc(F)c(-c2cnn3ncccc23)n1	binding	1 µM	89%
CS(=O)(=O)N1CCCC(NC(=O)[C@H](CCC2CCCCC2)NC(=O)c2ccc(CNc3ncnc4c3nnn4-c3ccccc3)cc2)C1 (stereo partly drawn)	cell-free assay, competition with immobilised ligand	0.1 µM	89%
COc1cnc(Nc2cccc(S(N)(=O)=O)c2)nc1N1CCN(c2ccccc2)CC1	binding, competition with immobilised ligand	1 µM	93%
FC(F)(F)c1ccc2c(c1)nc(-c1cccnc1)n2C1CC1	cell-free assay, competition with immobilised ligand	1 µM	100%
C[C@@H](c1ccc(-n2cnc3c(N)ncnc32)cc1)N1CCc2nn(C)c(Cc3ccccc3)c2C1=O	binding, competition with immobilised ligand	0.1 µM	8.9%
COc1ccnn2ncc(-c3ccnc(N(C)C)n3)c12	binding	1 µM	100%
CC(C)(O)c1cncc(-c2nc3ccc(F)cc3n2C2CC2)c1	cell-free assay, competition with immobilised ligand	1 µM	100%
